Published values pooled from the literature.
Lines come from different studies, so protocols differ.
Observed: cell growth or viability

| SMILES | cell line | method | time | IC50 |
| --- | --- | --- | --- | --- |
| CC[C@]1(O)C[C@@H]2CN(CCc3c([nH]c4ccccc34)[C@@](C(=O)OC)(c3cc4c(cc3OC)N(C)[C@H]3[C@@](O)(C(=O)OC)[C@H](OC(C)=O)[C@]5(CC)C=CCN6CC[C@]43[C@@H]65)C2)C1 | KB 3-1 | MTT |  | 0.0526 µM |
| COc1cccc2c1C(=O)c1c(O)c3c(c(O)c1C2=O)C[C@@](O)(C(=O)CO)C[C@@H]3O[C@H]1C[C@H](N)[C@H](O)[C@H](C)O1 | U373 MG | SRB |  | 0.88 µM |
| Cn1cnc2c(F)c(Nc3ccc(Br)cc3Cl)c(C(=O)NOCCO)cc21 | MB002 |  | 7 days | > 10 µM |
| COc1cc(Nc2nccc(-c3cnn4nc(OC)ccc34)n2)cc(C(F)(F)F)c1 | NCI-H1563 | ATP luminescence |  | > 3 µM |
| CCOC(=O)c1sc(=NN=C(C)c2c(O)c3ccccc3oc2=O)n(C)c1C | human Skin fibroblast | MTT | 48 h | > 100 µM |
| O=C(Nc1nnc(-c2cc3ccccc3[nH]2)s1)c1cc2c([nH]c3ccccc32)c(-c2ccccc2)n1 | BT-474 | MTT | 72 h | 5.68 µM |
| COc1cccc2c1C(=O)c1c(O)c3c(c(O)c1C2=O)C[C@@](O)(C(=O)CO)C[C@@H]3O[C@H]1C[C@H](N)[C@H](O)[C@H](C)O1 | human Skin fibroblast | MTT | 48 h | 0.16 µM |
| COc1cccc2c1C(=O)c1c(O)c3c(c(O)c1C2=O)C[C@@](O)(C(=O)CO)C[C@@H]3O[C@H]1C[C@H](N)[C@H](O)[C@H](C)O1 | BT-474 | MTT | 72 h | 1.82 µM |
| CS(=O)(=O)c1ccc(C(=O)Nc2ccc(Cl)c(-c3ccccn3)c2)c(Cl)c1 | HD-MB03 |  | 7 days | > 10 µM |
| COc1ccc(-c2nc(C(=O)Nc3nnc(-c4cc5ccccc5[nH]4)s3)cc3c2[nH]c2ccccc23)cc1 | BT-474 | MTT | 72 h | 4.09 µM |
| CC(=NN=c1[nH]c(C)c(N=Nc2ccc(C)cc2)s1)c1c(O)c2ccccc2oc1=O | human Skin fibroblast | MTT | 48 h | > 100 µM |
| CN(C)c1ccc2cc(C(=O)N[C@@H](CCCNC(=N)CCl)C(=O)NCc3ccccc3)ccc2c1 | S-180 |  | 48 h | 8.4 µM |
| CCn1c(-c2nnc(NC(=O)c3cc4c([nH]c5ccccc54)c(-c4ccc(OC)cc4)n3)s2)cc2ccccc21 | BT-474 | MTT | 72 h | 20.1 µM |
| CC(C)c1cc(-c2n[nH]c(=O)n2-c2ccc3c(ccn3C)c2)c(O)cc1O | B16-F10 | imaging | 24 h | 0.321 µM |
| CC1(C)[C@@H](O)CC[C@]2(C)[C@H]3C(=O)C=C4[C@@H]5C[C@@](C)(C(=O)O)CC[C@]5(C)CC[C@@]4(C)[C@]3(C)CC[C@@H]12 | human Skin fibroblast | MTT | 48 h | 48.2 µM |
| CCOC(=O)c1sc(=NN=C(C)c2c(O)c3ccccc3oc2=O)[nH]c1C | human Skin fibroblast | MTT | 48 h | > 100 µM |
| O=c1[nH]cc(S(=O)(=O)Nc2cccc(-c3nnc(-c4cccc(Cl)c4)o3)c2)c(=O)[nH]1 | SK-MES-1 | MTT | 24 h | 13.9 µM |
| Oc1ccc(Nc2nc(-c3ccc(Cl)cc3)cs2)cc1 | WM278 | MTS | 48 h | 21.4 µM |
| CC(=NN=C1SCC(=O)N1C)c1c(O)c2ccccc2oc1=O | human Skin fibroblast | MTT | 48 h | > 100 µM |

| SMILES | cell line | method | time | IC50 |
| --- | --- | --- | --- | --- |
| Nc1nc2[nH]cc(CCc3ccc(C(=O)N[C@@H](CCC(=O)O)C(=O)O)cc3)c2c(=O)[nH]1 | MB002 |  | 7 days | 0.0635 µM |
| O=C(Nc1ccccc1CO)c1c[nH]c2ccc(Cl)cc12 | SK-N-BE | MTT |  | 17 µM |
| O=C(N/N=C/c1c(O)ccc2ccccc12)c1cc(-c2ccc3ccccc3c2)n[nH]1 | WM278 | MTS | 72 h | 6.1 µM |
| CCn1c(C)c(N=Nc2ccc(C)cc2)sc1=NN=C(C)c1c(O)c2ccccc2oc1=O | human Skin fibroblast | MTT | 48 h | > 100 µM |
| CCn1c(=O)c(-c2ccc(-c3cncs3)cc2Cl)cc2cnc(Nc3ccc(N4CCN(C)CC4)cc3)nc21 | CFPAC-1 | MTT | 24 h | 6.92 µM |
| CC(C)C[C@H](NC(=O)[C@H](Cc1ccccc1)NC(=O)c1cnccn1)B(O)O | SK-ES1 | ATP luminescence |  | 0.0087 µM |
| Cc1c(C(=O)Nc2ccc(N3C[C@@H](C)O[C@@H](C)C3)nc2)cccc1-c1ccc(OC(F)(F)F)cc1 | MB002 |  | 7 days | > 10 µM |
| O=C(Nc1cccc(CO)c1)c1c[nH]c2ccc(Cl)cc12 | SK-N-BE | MTT |  | 19 µM |
| COc1ccc(COc2cc3oc(=O)c4cc(C(C)O)ccc4c3cc2OC)cc1 (stereo not shown) | MB002 |  | 7 days | > 10 µM |
| COc1cccc2c1C(=O)c1c(O)c3c(c(O)c1C2=O)C[C@@](O)(C(=O)CO)C[C@@H]3O[C@H]1C[C@H](N)[C@H](O)[C@H](C)O1 | BT-474 | MTT | 48 h | 0.8 µg/mL |
| Cn1c(-c2nnc(NC(=O)c3cc4c([nH]c5ccccc54)c(-c4ccc(F)cc4)n3)s2)cc2ccccc21 | BT-474 | MTT | 72 h | 18.4 µM |
| CC(=NN=C1NC(=O)C(C)S1)c1c(O)c2ccccc2oc1=O (stereo not shown) | human Skin fibroblast | MTT | 48 h | > 100 µM |
| COc1cccc2c1C(=O)c1c(O)c3c(c(O)c1C2=O)C[C@@](O)(C(=O)CO)C[C@@H]3O[C@H]1C[C@H](N)[C@H](O)[C@H](C)O1 | MB002 |  | 7 days | 0.0645 µM |
| CC(=NN=c1[nH]c(C)c(N=Nc2ccccc2)s1)c1c(O)c2ccccc2oc1=O | human Skin fibroblast | MTT | 48 h | > 100 µM |
| N#Cc1ccc(COC[C@H]2O[C@@H](n3c(NCc4ccc(Cl)c(Cl)c4)nc4c(N)ncnc43)[C@H](O)[C@@H]2O)cc1 | HD-MB03 |  |  | 3.36 µM |
| COc1cc(-c2nc(C(=O)Nc3nnc(-c4cc5ccccc5n4C)s3)cc3c2[nH]c2ccccc23)cc(OC)c1OC | BT-474 | MTT | 72 h | 9.15 µM |
| CON(C)C(=O)N1N=C(c2cc(F)ccc2F)S[C@@]1(CCCN)c1ccccc1 | MB002 |  | 7 days | 0.000967 µM |
| CC(=NN=c1scc(C)n1C)c1c(O)c2ccccc2oc1=O | human Skin fibroblast | MTT | 48 h | > 100 µM |
